Measurements collected from several papers.
Compare with care: the assays were run in different laboratories.
BACE1: Beta-secretase 1 (BACE1, Homo sapiens, UniProt P56817)
Ephx2: Bifunctional epoxide hydrolase 2 (Ephx2, Mus musculus, UniProt P34914)
BRAF: Serine/threonine-protein kinase B-raf (BRAF, Homo sapiens, UniProt P15056)
EGFR L858R/T790M: Epidermal growth factor receptor (EGFR, Homo sapiens, UniProt P00533, L858R/T790M)
ELANE: Neutrophil elastase (ELANE, Homo sapiens, UniProt P08246)
MUSK: Muscle, skeletal receptor tyrosine-protein kinase (MUSK, Homo sapiens, UniProt O15146)
Delta-aminolevulinic acid dehydratase C162A/K59N: Delta-aminolevulinic acid dehydratase (Homo sapiens, UniProt P13716, C162A/K59N)
SMARCA2 bromodomain: SWI/SNF-related matrix-associated actin-dependent regulator of chromatin subfamily A member 2, bromodomain (SMARCA2, Homo sapiens, UniProt P51531)
SMUG1: SMUG1 (Homo sapiens, UniProt Q53HV7)
RXFP3: Relaxin-3 receptor 1 (RXFP3, Homo sapiens, UniProt Q9NSD7)
MTOR: Serine/threonine-protein kinase mTOR (MTOR, Homo sapiens, UniProt P42345)

Compound | target | assay | setting | IC50
Cc1cc2cc(c1)C(=O)N[C@H]([C@H](O)CN(Cc1cccc(C(C)C)c1)C(=O)OC(C)(C)C)CCC/C=C/CCCC2=O | BACE1 | enzyme activity, inhibitor |  | > 10 µM
CNc1nc(C)nc(N[C@H]2CCC[C@@H](C(=O)NCc3ccc(C#N)cc3C(F)(F)F)C2)n1 | Ephx2 | enzyme activity, inhibitor |  | 0.004 µM
COc1ccc2c(c1)OC1Oc3cc(O)c(CC=C(C)C)c(O)c3C(=O)C21O (stereo not drawn) | BACE1 | enzyme activity, inhibitor |  | 91 µM
CC(C)(C)n1nc(-c2cnc3cc(OC4CC4)ccc3c2)c(C(N)=O)c1N | BRAF | cell-free assay |  | > 10 µM
N#CC(C(=O)c1ccc(Cl)cc1Cl)=C1NC(=O)c2ccc(OCc3ccc4c(c3)OCO4)cc2N1 | Cytoplasmic dynein 2 heavy chain 1 (DYNC2H1, Homo sapiens, UniProt Q8NCM8) | ATPase activity, inhibitor |  | 11 µM
C=C(Cl)C(=O)Nc1cc(Nc2nc(N3CCOCC3)c3sccc3n2)c(OC)cc1N(C)CCN(C)C | EGFR L858R/T790M | enzyme activity, inhibitor, ELISA |  | 0.063 µM
Cc1cccc(C(=O)Oc2cnnc3ccc([N+](=O)[O-])cc23)c1 | ELANE | enzyme activity, inhibitor, fluorescence |  | 0.59 µM
Cc1cc(Nc2cc(CN3CCOCC3)c3nc(C)c(Cc4ccc(Cl)cc4F)n3n2)n[nH]1 | MUSK | enzyme activity, inhibitor, TR-FRET |  | 0.147 µM
NC(=O)N/N=C/c1ccc([N+](=O)[O-])o1 | Delta-aminolevulinic acid dehydratase C162A/K59N | enzyme activity, inhibitor, absorbance | pH 8, with preincubation | 2.1 µM
Cc1ncsc1-c1ccc(CNC(=O)[C@@H]2C[C@@H](O)CN2C(=O)[C@@H](NC(=O)C2(F)CC2)C(C)(C)C)c(OCCOCCOCCN2CCN(c3cc(-c4ccccc4O)nnc3N)CC2)c1 | SMARCA2 bromodomain | ligand displacement, TR-FRET |  | 2.4 µM
COc1cc(NC(=O)N2CCC(n3c(=O)[nH]c4c(Br)cccc43)CC2)ccc1C | SMUG1 | enzyme activity, inhibitor |  | > 100 µM
O=C(Nc1ccc(-c2nc(-c3ccc(F)cc3)no2)cc1)C1CC(=O)N(Cc2cccnc2)C1 (stereo not drawn) | RXFP3 | cAMP, antagonist, TR-FRET |  | 2.67 µM
O=C(O)C1=CC(=C(c2ccc(O)c(C(=O)O)c2)c2ccc(O)c(C(=O)O)c2)C=CC1=O | DNA polymerase iota (Homo sapiens, UniProt Q9UNA4) | enzyme activity, inhibitor |  | 0.099 µM
CC(C)=CCCC(C)=CCc1c(O)cc2occ(-c3ccc(O)cc3)c(=O)c2c1O | BACE1 | enzyme activity, inhibitor |  | > 200 µM
CN1CCCN=C1/C=C/c1cccc(O)c1 | Delta-aminolevulinic acid dehydratase C162A/K59N | enzyme activity, inhibitor, absorbance | pH 8, with preincubation | 18 µM
CC(C)=CCCC(C)=CCc1c(O)cc(O)c2c(=O)c(-c3ccc(O)cc3O)coc12 | BACE1 | enzyme activity, inhibitor |  | 45 µM
COc1ccc2c(Oc3ccc4c(C(=O)Nc5ccccc5N)cccc4c3)ccnc2c1 | Mitogen-activated protein kinase 8 (MAPK8, Homo sapiens, UniProt P45983) | enzyme activity, inhibitor |  | > 0.5 µM
CCOC(F)(F)c1nnc2cnc(-c3cnc(OCC(F)(F)F)c(F)c3)cn12 | Sodium channel protein type 8 subunit alpha (Rattus norvegicus, UniProt O88420) | ion current, inhibitor, patch clamp |  | 0.18 µM
O=C(Nc1ccc(-c2nc(-c3ccc(C(F)(F)F)cc3)no2)cc1)C1CC(=O)N(Cc2cccnc2)C1 (stereo not drawn) | RXFP3 | cAMP, antagonist, TR-FRET |  | 2.17 µM
CC(=O)N[C@H]1CSSC[C@@H](C(=O)N[C@@H](Cc2c[nH]c3ccccc23)C(N)=O)NC(=O)[C@@H](Cc2ccccc2)NC(=O)[C@H](CCCNC(=N)N)NC1=O | Melanocortin receptor 3 (MC3R, Homo sapiens, UniProt P41968) | ligand displacement, radioligand |  | 0.42 µM
Cc1ncsc1-c1ccc(CNC(=O)[C@@H]2C[C@H](O)CN2C(=O)[C@@H](NC(=O)C2(F)CC2)C(C)(C)C)c(OCCOc2ccc(CN3CCN(c4cc(-c5ccccc5O)nnc4N)CC3)cc2)c1 | SMARCA2 bromodomain | ligand displacement, TR-FRET |  | 0.67 µM
O=C(N/N=C/c1cccn1CCN1CCOCC1)Nc1cc2c(Nc3ccc(F)c(Cl)c3)ncnc2cc1O[C@H]1CCOC1 | EGFR L858R/T790M | enzyme activity, inhibitor |  | 0.0167 µM
COc1ccc2c(c1OCc1ccc(OC(F)(F)F)cc1)C[C@@H](C(=O)O)N(c1nc3ccc(F)cc3o1)C2 | Type-1 angiotensin II receptor (AGTR1, Homo sapiens, UniProt P30556) | ligand displacement |  | > 10 µM

Compound | target | assay | setting | IC50
C[C@]1(C(=O)[C@H](CC2CCCCC2)NC(=O)[C@@H]2COCCCCCC(=O)N3CCC[C@H]3C(=O)N2)CO1 | Proteasome Macropain subunit MB1 (PSMB5, Homo sapiens, UniProt P28074) | enzyme activity, inhibitor, fluorescence |  | > 10 µM
O=C(O)c1cccnc1Nc1cccc(C(F)(F)F)c1 | Delta-aminolevulinic acid dehydratase C162A/K59N | enzyme activity, inhibitor, absorbance | pH 8, with preincubation | 13 µM
C=CC(=O)Nc1cc(Nc2nccc(-c3cn(C4CC4)c4ccccc34)n2)c(OC)cc1N(C)CCN(C)C | Epidermal growth factor receptor (EGFR, Homo sapiens, UniProt P00533, L747S) | enzyme activity, inhibitor, TR-FRET |  | 0.00309 µM
Cc1ccccc1-c1noc(-c2ccc(NC(=O)C3CC(=O)N(Cc4cccnc4)C3)cc2)n1 (stereo not drawn) | RXFP3 | cAMP, antagonist, TR-FRET |  | > 10 µM
Cc1cccc(C(=O)Oc2c(Cl)nnc3ccccc23)c1 | ELANE | enzyme activity, inhibitor, fluorescence |  | 4.8 µM
O=C(O)c1ccccc1Nc1cccc(C(F)(F)F)c1 | Delta-aminolevulinic acid dehydratase C162A/K59N | enzyme activity, inhibitor, absorbance | pH 8, with preincubation | 2.5 µM
Oc1ccc(-c2nc(-c3ccncc3)c(-c3ccc(F)cc3)[nH]2)cc1 | BRAF | cell-free assay, inhibitor |  | 1.13 µM
Cc1cccc(C(=O)n2ncc(=O)c3cc([N+](=O)[O-])ccc32)c1 | ELANE | enzyme activity, inhibitor, fluorescence |  | 0.26 µM
O=C(Nc1ccn(Cc2ccc(O)cc2C(F)(F)F)n1)c1c(F)cccc1F | Short transient receptor potential channel 6 (TRPC6, Homo sapiens, UniProt Q9Y210) | ion current, inhibitor |  | > 10 µM
CC(C)C[C@H](NC(=O)[C@H](Cc1ccccc1)NC(=O)[C@@H](N)Cc1ccc(O)cc1)C(=O)N[C@@H](Cc1ccccc1)C(=O)N[C@@H](CCCNC(=N)N)C(=O)N1CCC[C@H]1C(=O)N[C@@H](CCCNC(=N)N)C(=O)N[C@@H](CC(N)=O)C(N)=O | Neuromedin-U receptor 2 (Mus musculus, UniProt Q8BZ39) | ligand displacement, radioligand |  | 9.12e-05 µM
CN1CCN(c2ccc(Nc3ncc4cc(C#N)c(=O)n(C5CCCC5)c4n3)cc2)CC1 | Ephrin type-B receptor 2 (EPHB2, Homo sapiens, UniProt P29323) | enzyme activity, inhibitor |  | 0.0868 µM
CC(O)C(C)C(=O)N1CCC(NC(=O)Nc2ccc(OC(F)(F)F)c(F)c2)CC1 (stereo not drawn) | Ephx2 | enzyme activity, inhibitor |  | 0.0022 µM
Nc1ncc(-c2nc(N3CCOCC3)nc(N3[C@@H]4CC[C@H]3COC4)n2)c(C(F)F)n1 | MTOR | ligand displacement, TR-FRET |  | 0.0213 µM
CCCCn1c(Sc2ccc(Cl)cc2Cl)nc2c(N)ncnc21 | Endoplasmin (HSP90B1, Canis lupus familiaris, UniProt P41148) | ligand displacement, FP |  | 0.8 µM
Nc1ncc(-c2nc(N3CCOCC3)nc(N3C[C@H]4CC[C@@H](C3)O4)n2)c(C(F)F)n1 | MTOR | ligand displacement, TR-FRET |  | 0.0422 µM
CCn1ncc2c1-c1cnc(N)c(c1)O[C@H](C)c1cc(F)ccc1-c1nn(C)nc1C2 | MUSK | enzyme activity, inhibitor, radiometric |  | 0.044 µM
Cc1cccc(C(=O)n2ncc(=O)c3ccccc32)c1 | ELANE | enzyme activity, inhibitor, fluorescence |  | 0.056 µM
CCCS(=O)(=O)Nc1ccc(F)c(C(=O)c2c[nH]c3ncc(-c4ccc(CNC(=O)COCC(=O)NCc5ccc(-c6cnc7[nH]cc(C(=O)c8c(F)ccc(NS(=O)(=O)CCC)c8F)c7c6)cc5)cc4)cc23)c1F | Serine/threonine-protein kinase B-raf (BRAF, Homo sapiens, UniProt P15056, Q461A/V600E) | enzyme activity, inhibitor, ELISA |  | ~0.464 µM
Cc1ccc(C(=O)Nc2ccc(Oc3cc4cnn(C)c4cc3-c3cn[nH]c3)c(F)c2)c(=O)n1-c1ccc(F)cc1 | Proto-oncogene tyrosine-protein kinase ROS (ROS1, Homo sapiens, UniProt P08922) | phosphorylation in cells, inhibitor, western blot |  | 0.17 µM
NCCCC[C@H](NC(=O)[C@@H]1CCCN1C(=O)[C@@H]1CSSC[C@H](NC(=O)CNC(=O)CNC(=O)CN)C(=O)N[C@@H](Cc2ccc(O)cc2)C(=O)N[C@@H](Cc2ccccc2)C(=O)N[C@@H](CCC(N)=O)C(=O)N[C@@H](CC(N)=O)C(=O)N1)C(=O)NCC(N)=O | Vasopressin V2 receptor (AVPR2, Homo sapiens, UniProt P30518) | ligand displacement, radioligand | cell membranes | 9.6 µM
NC1=NCC(c2cccc3ccccc23)OC1 (stereo not drawn) | BACE1 | enzyme activity, inhibitor, FRET | pH 5 | 1100 µM
O=C(Nc1ccc(Br)cc1)N1CCC(n2c(=O)[nH]c3c(Br)cccc32)CC1 | SMUG1 | enzyme activity, inhibitor |  | > 100 µM
